Experimental data: ChEMBL document CHEMBL3112397, “Antitrypanosomal structure-activity-relationship study of synthetic cynaropicrin derivatives” (Bioorg Med Chem Lett, 2014)

How the values were obtained:
L6 = test: Cytotoxicity against rat L6 cells after 70 hrs by alamar blue assay; format: cell-based; conditions: L6, 70 h
Procedure, shortened: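 Rat skeletal myoblasts (L6) were kept in RPMI 1640 with L-glutamine, 5.95 g/L HEPES, 2 g/L NaHCO3 and 10% FBS at 37 °C in 5% CO2, seeded at 4000 cells/well, then given fresh medium 24 h later with or without serial threefold drug dilutions. Podophyllotoxin served as reference. After 70 h, Alamar Blue was added for 2 h more and read at ex 536/em 588 nm. IC50 came from sigmoidal curves, ≥3 independent repeats.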

[1] = Selectivity index, ratio of IC50 for rat L6 cells to IC50 for Trypanosoma brucei rhodesiense STIB 900; format: toxicity, cell-based; conditions: read-out: Ratio IC50
Procedure, shortened: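 SI was calculated as IC50 in L6 cells divided by IC50 against T. b. rhodesiense, with both values from the Alamar Blue assays.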

[2] = test system: Trypanosoma brucei rhodesiense; test: Antitrypanosomal activity against bloodstream form of Trypanosoma brucei rhodesiense STIB 900 after 70 hrs by alamar blue assay; format: functional, organism-based; conditions: STIB 900, 70 h
Procedure, shortened: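 T. b. rhodesiense STIB 900 bloodstream forms were grown at 37 °C in humidified 5% CO2 in MEM with Earle's salts plus 0.2 mM 2-mercaptoethanol, 1 mM sodium pyruvate, 0.5 mM hypoxanthine and 15% heat-inactivated horse serum. Serial threefold dilutions were tested with Alamar Blue read-out (ex 536/em 588 nm). IC50 was taken from sigmoidal growth-inhibition curves over at least three independent repeats (mean ± SEM).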

Question: For `C=C(COC(C)=O)C(=O)O[C@H]1CC(=C)[C@@H]2C[C@H](OC(C)=O)C(=C)[C@@H]2[C@H]2OC(=O)C(=C)[C@@H]21`, which IC50 (L6) is on record?
Answer: 4.94 µM

Question: What about the selectivity ratio [1] of the same compound?
Answer: 2.3

Question: And the IC50 [2]?
Answer: 2.13 µM

Question: With `C=C(COC(C)=O)C(=O)O[C@H]1CC(=C)[C@@H]2C[C@H](O)C(=C)[C@@H]2[C@H]2OC(=O)C(=C)[C@@H]21` as the compound, how does the IC50 (L6) read?
Answer: 6.39 µM

Question: And the selectivity ratio [1]?
Answer: 3.4

Question: What about the IC50 [2] of the same compound?
Answer: 1.86 µM

Question: What does the source list for `C=C(C)C(=O)O[C@H]1CC(=C)[C@@H]2C[C@H](OCOC)C(=C)[C@@H]2[C@H]2OC(=O)C(=C)[C@@H]21`?
Answer: IC50 (L6): 0.3 µM; selectivity ratio [1]: 0.9; IC50 [2]: 0.34 µM

Question: For `C=C1C(=O)O[C@@H]2[C@H]3C(=C)[C@@H](OCOC)C[C@H]3C(=C)C[C@H](O)[C@@H]12`, which IC50 (L6) is on record?
Answer: 0.86 µM

Question: And the selectivity ratio [1]?
Answer: 0.4

Question: And the IC50 [2]?
Answer: 2.21 µM

Question: What does the source list for `C=C(COCOC)C(=O)O[C@H]1CC(=C)[C@@H]2C[C@H](OCOC)C(=C)[C@@H]2[C@H]2OC(=O)C(=C)[C@@H]21`?
Answer: IC50 (L6): 0.17 µM; selectivity ratio [1]: 0.4; IC50 [2]: 0.48 µM

Question: With `C=C(C)C(=O)O[C@H]1CC(=C)[C@@H]2C[C@H](O)C(=C)[C@@H]2[C@H]2OC(=O)C(=C)[C@@H]21` [AGUERIN B] as the compound, how does the IC50 (L6) read?
Answer: 0.33 µM

Question: And the selectivity ratio [1]?
Answer: 1.9

Question: What about the IC50 [2] of the same compound?
Answer: 0.17 µM

Question: Which IC50 (L6) does the source give for `C=C(CO)C(=O)O[C@H]1CC(=C)[C@@H]2C[C@H](O)C(=C)[C@@H]2[C@H]2OC(=O)C(=C)[C@@H]21` [CYNAROPICRIN] here?
Answer: 2.19 µM

Question: What about the selectivity ratio [1] of the same compound?
Answer: 7.8

Question: And the IC50 [2]?
Answer: 0.28 µM

Question: Which IC50 (L6) does the source give for `C=C1C(=O)O[C@@H]2[C@H]3C(=C)[C@@H](O)C[C@H]3C(=C)C[C@H](O)[C@@H]12` [DESACYLCYNAROPICRIN] here?
Answer: 4.94 µM

Question: What about the selectivity ratio [1] of the same compound?
Answer: 1

Question: And the IC50 [2]?
Answer: 4.92 µM
